Source: ChEMBL document CHEMBL3259588, “Anti-inflammatory drimane sesquiterpene lactones from an Aspergillus species” (Bioorg Med Chem, 2014)
Activity calls are given as the source filed them.

Tests used:
Assay type in all cases: cell-based
DLD-1 [1] = assay: Inhibition of TNF-alpha/IFN-gamma/IL-1beta-induced human CXCL10 (972 bp) promoter activity expressed in human DLD1 cells up to 260 uM after 24 hrs by luciferase reporter assay relative to untreated-control
Outline: (§1)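 DLD-1 in 24-well plates, switched to 0.5% FCS without antibiotics a day before lipofection (Lipofectamine 2000, 0.8 µg plasmid) with 972 bp CXCL10 promoter, NF-κB, GAS/Stat1 or ISRE luciferase reporters plus pRL-CMV. Stimulated 24 h with 10 ng/mL TNF-α, 10 ng/mL IFN-γ, 5 ng/mL IL-1β ± compound; Dual-Glo firefly/Renilla read. Stimulation-only = 100%; mean ± SEM, ≥3 experiments.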

[2] = molecular target: Nuclear factor NF-kappa-B complex (Homo sapiens) (UniProt Q00653+P19838+Q04206); assay: Inhibition of NF-kappaB (unknown origin)-induced human CXCL10 (972 bp) promoter activity expressed in TNF-alpha/IFN-gamma/IL-1beta-stimulated human DLD1 cells up to 260 uM after 24 hrs by luciferase reporter assay; settings: DLD-1; outline: as §1
Sequence of Nuclear factor NF-kappa-B complex (Homo sapiens) (P19838 whole entry, looked up): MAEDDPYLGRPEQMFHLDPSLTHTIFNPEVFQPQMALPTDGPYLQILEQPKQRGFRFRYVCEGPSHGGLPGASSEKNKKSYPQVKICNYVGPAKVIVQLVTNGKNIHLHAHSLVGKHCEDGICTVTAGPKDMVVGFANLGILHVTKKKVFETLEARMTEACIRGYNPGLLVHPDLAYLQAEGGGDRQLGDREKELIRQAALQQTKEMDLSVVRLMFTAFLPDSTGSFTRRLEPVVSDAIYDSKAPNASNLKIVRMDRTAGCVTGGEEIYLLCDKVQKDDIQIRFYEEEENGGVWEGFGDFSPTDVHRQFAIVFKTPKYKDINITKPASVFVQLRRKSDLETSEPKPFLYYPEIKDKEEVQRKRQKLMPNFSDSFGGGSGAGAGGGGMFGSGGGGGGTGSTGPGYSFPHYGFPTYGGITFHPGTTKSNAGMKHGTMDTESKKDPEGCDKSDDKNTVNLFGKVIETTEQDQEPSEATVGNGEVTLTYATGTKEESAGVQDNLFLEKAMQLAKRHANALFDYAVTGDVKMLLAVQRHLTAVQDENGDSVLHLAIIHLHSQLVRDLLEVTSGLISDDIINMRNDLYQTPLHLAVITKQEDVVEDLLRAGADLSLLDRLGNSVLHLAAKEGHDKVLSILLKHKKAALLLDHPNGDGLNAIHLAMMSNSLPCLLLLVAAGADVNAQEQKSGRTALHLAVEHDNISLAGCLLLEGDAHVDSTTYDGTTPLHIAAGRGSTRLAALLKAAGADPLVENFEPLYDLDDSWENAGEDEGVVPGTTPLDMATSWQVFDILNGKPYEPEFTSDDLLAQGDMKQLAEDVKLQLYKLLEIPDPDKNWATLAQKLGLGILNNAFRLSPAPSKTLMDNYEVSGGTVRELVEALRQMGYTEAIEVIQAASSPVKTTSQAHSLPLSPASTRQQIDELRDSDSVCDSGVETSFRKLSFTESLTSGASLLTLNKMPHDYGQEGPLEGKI
Sequence of Nuclear factor NF-kappa-B complex (Homo sapiens) (Q00653 whole entry, looked up): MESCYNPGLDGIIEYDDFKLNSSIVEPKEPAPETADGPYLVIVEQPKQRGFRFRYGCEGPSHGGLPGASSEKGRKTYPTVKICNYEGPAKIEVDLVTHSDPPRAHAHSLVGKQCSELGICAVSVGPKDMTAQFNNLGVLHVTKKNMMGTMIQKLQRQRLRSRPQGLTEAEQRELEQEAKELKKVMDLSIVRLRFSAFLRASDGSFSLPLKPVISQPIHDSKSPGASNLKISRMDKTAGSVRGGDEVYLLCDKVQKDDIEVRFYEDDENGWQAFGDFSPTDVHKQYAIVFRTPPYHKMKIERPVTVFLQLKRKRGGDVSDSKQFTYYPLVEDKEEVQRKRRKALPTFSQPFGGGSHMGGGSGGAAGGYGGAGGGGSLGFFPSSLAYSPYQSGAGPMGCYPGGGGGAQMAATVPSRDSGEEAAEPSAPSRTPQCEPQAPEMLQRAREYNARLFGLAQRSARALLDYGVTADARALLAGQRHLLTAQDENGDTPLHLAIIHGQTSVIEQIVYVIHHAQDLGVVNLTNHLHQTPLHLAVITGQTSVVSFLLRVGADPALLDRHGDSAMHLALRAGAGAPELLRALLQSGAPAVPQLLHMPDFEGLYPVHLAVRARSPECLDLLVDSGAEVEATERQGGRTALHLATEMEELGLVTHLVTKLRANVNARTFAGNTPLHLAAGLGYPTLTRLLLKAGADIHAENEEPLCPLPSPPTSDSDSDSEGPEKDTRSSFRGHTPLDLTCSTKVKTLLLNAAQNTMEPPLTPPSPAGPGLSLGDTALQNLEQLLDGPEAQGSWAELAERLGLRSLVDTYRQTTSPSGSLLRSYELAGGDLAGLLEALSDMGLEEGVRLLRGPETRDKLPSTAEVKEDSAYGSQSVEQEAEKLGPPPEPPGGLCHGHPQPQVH
Sequence of Nuclear factor NF-kappa-B complex (Homo sapiens) (Q04206 whole entry, looked up): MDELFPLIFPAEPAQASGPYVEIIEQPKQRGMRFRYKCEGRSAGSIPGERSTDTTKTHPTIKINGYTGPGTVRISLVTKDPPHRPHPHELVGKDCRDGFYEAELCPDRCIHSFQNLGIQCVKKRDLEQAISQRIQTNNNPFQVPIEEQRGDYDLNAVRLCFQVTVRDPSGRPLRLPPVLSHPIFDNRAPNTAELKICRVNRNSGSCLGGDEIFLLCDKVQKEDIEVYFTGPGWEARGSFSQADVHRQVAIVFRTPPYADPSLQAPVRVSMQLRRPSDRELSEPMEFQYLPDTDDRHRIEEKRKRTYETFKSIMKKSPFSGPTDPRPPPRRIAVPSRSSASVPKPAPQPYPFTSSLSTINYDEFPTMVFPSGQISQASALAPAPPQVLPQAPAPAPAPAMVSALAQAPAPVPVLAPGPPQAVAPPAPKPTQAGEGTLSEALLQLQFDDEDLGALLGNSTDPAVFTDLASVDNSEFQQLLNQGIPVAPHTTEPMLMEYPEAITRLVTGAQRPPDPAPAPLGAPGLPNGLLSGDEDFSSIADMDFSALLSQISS

DLD-1 [3] = assay: Inhibition of TNF-alpha/IFN-gamma/IL-1beta-induced human CXCL10 (972 bp) promoter activity expressed in human DLD1 cells up to 260 uM after 24 hrs by […]-driven luciferase reporter assay; outline: as §1
[4] = molecular target: T1, Signal transducer and activator of transcription 1-alpha/beta (Homo sapiens) (UniProt P42224); assay: Inhibition of Stat1 (unknown origin)-induced human CXCL10 (972 bp) promoter activity expressed in TNF-alpha/IFN-gamma/IL-1beta-stimulated human DLD1 cells up to 260 uM after 24 hrs by luciferase reporter assay; settings: DLD-1; outline: as §1
T1 sequence (whole entry): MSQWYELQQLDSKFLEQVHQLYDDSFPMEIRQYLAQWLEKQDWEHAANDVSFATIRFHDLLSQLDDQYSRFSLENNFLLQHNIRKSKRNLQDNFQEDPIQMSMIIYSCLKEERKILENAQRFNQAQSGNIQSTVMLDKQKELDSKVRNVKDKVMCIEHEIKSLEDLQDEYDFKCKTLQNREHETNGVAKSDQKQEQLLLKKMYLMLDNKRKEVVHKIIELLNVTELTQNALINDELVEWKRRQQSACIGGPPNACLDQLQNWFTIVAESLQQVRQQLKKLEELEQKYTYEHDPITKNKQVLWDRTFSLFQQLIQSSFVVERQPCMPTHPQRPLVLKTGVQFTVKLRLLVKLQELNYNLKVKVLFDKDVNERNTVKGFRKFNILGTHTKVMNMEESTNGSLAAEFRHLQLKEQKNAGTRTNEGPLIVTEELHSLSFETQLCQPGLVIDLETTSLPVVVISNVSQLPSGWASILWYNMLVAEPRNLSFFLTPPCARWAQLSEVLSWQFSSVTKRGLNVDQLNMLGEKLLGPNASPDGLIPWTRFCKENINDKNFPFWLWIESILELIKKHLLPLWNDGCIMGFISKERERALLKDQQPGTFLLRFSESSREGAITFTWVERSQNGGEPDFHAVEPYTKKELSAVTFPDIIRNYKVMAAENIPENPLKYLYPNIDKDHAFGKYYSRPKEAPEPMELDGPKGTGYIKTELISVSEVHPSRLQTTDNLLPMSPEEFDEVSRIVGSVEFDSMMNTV

Measured: inhibition

CCCCCC(=O)O[C@@H]1C=C2CO[C@@H](O)[C@]2(O)[C@@]2(C)[C@H](O)CCC(C)(C)[C@H]12
inactive: DLD-1 [1] | [2] | DLD-1 [3] | [4]
